Data published in PMC3566476 (Neuropharmacology, 2010).
Like-named read-outs stand apart in the source and are kept apart here.

Assays:
[1] = system: chronic constriction injury (CCI) of the sciatic nerve; experiment: CCI neuropathic pain model, mechanical sensitization; assay type: in vivo, mouse
[2] = system: locomotor activity; experiment: Locomotor activity; assay type: in vivo, mouse
In short: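 Male mice (7–12 weeks) were tested in the light phase. Sixty min after i.p. test compound (16, 48, 100, 160 mg/kg) or vehicle, each mouse was placed in a 20-cm circular enclosure with 4 photocells. Total photocell interruptions were counted over 1 h. n = 10/group; one-way ANOVA with Scheffe post hoc test.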

[3] = system: motor coordination; conditions: mouse, in vivo, ip
[4] = system: sedation; conditions: clinical development stopped; ref Atack et al., 2010; cited from earlier work
[5] = system: rat neuropathic pain model; conditions: ref Knabl et al., 2008, cited from earlier work; for Analgesic effect during repeated administration (tolerance): once per day for nine days
[6] = target: native GABAA receptors in membranes derived from spinal cord; experiment: [3H]flumazenil competition binding, spinal cord membranes; conditions: mouse spinal cord membranes, 1.2 nM [3H]flumazenil, mean ± SD of 3
In short: (§1)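 Brain or spinal cord from male C57BL/6 mice (25–30 g) was homogenized in 10 mM Tris pH 7.4, 150 mM NaCl with protease inhibitors. Spins at 1000 g then 20,000 g (4°C); the pellet was washed in 10 mM Tris-HCl pH 7.4, 100 mM KCl. About 50 μg protein was incubated with increasing test compound and 1.2 nM [3H]flumazenil, 90 min on ice, then filtered. Nonspecific binding: 10 μM clonazepam. Scintillation counting; 3 independent runs.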

[7] = target: native GABAA receptors in membranes prepared from brain; experiment: [3H]flumazenil competition binding, brain membranes; conditions: mouse brain membranes, 1.2 nM [3H]flumazenil, mean ± SD of 3
In short: as §1

[8] = system: α1β3γ2 GABAA receptor; experiment: [3H]flumazenil competition binding, L cells α1β3γ2; conditions: L cells α1β3γ2, [3H]flumazenil
In short: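 L(-tk) cells stably expressing α1β3γ2 were grown in DMEM/10% FBS and induced with 1 μM dexamethasone (final), then harvested 3–4 days later. Cells were sonicated in 10 mM Tris-HCl pH 7.4, 100 mM KCl with protease inhibitors; the 100,000 g pellet was used. About 200 μg protein was incubated with increasing test compound and 1.2 nM [3H]flumazenil for 90 min on ice, then filtered. Nonspecific binding: 10 μM clonazepam. 4–5 independent runs.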

[9] = target: α2β3γ2 GABAA receptor (Homo sapiens, UniProt P18507+P47869); experiment: [3H]flumazenil competition binding, L cells α2β3γ2; conditions: recombinant receptors, α2 versus α1
[10] = Pharmacokinetics of HZ166 in the brain; assay type: in vivo, mouse; conditions: 48 mg / kg i.p.
[11] = system: chronic constriction injury (CCI) of the sciatic nerve; experiment: CCI neuropathic pain model, heat hyperalgesia; assay type: in vivo, mouse
In short: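 Male mice (7–12 weeks) had left sciatic nerve CCI under 2% isoflurane, with three loose chromic gut ligatures. On day 7, test compound 16 mg/kg or vehicle was given i.p. Radiant-heat paw withdrawal latency (plantar test) was taken for 3 h, with 4–5 readings averaged per time point and ipsi/contralateral paws tested alternately. AUC used the pre-drug baseline subtracted. n = 6/group; unpaired t-test.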

[12] = system: zymosan A induced inflammatory hyperalgesia; experiment: Zymosan A model of inflammatory pain, mechanical sensitization; assay type: in vivo, mouse; conditions: 48 hours after zymosan A, 16 mg / kg i.p., 3 hours, n = 6
In short: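 Zymosan A (0.06 mg in 20 μl 0.9% NaCl) was injected s.c. into the left plantar hindpaw of male mice. After 48 h, test compound 16 mg/kg or vehicle was given i.p. Dynamic von Frey withdrawal thresholds were monitored for 3 h (4–5 readings averaged). AUC used the day-2 pre-drug baseline subtracted. n = 6/group; unpaired t-test.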

[13] = system: chronic constriction injury (CCI) of the sciatic nerve; experiment: Tolerance development in the CCI model; assay type: in vivo, mouse; conditions: 16 mg / kg i.p. once daily for 9 days, CCI mice, versus chronic vehicle
In short: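 Starting day 7 after left sciatic CCI, mice got test compound 16 mg/kg or vehicle i.p. once daily for 9 days. On day 10, each group was split to receive acute vehicle or 16 mg/kg i.p. Dynamic von Frey thresholds were followed for 3 h (4–5 readings averaged). %MPE was taken after 3, 5 and 10 days of treatment. n = 6/group.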

[14] = system: sedation; conditions: at anxiolytic doses; ref Fischer et al., 2010; cited from earlier work
[15] = CCI mice day 7, i.p., mechanical sensitization, Hill fit
[16] = i.p., 60 min recording starting 60 min after injection

Compound: NCC1(CC(=O)O)CCCCC1 [gabapentin, reference compound]
- Emax (maximum antihyperalgesic effect, %MPE) [1, 15]: 84 ± 1.4%
- ED50 ([1]; Mus musculus, ip, read-out: ED50 antihyperalgesia): 6.2 ± 0.4 mg/kg
- Doses with significant reduction in locomotor activity [2, 16]: ≥ 30 mg/kg
- Dose causing significant impairment of motor performance in the rotarod test ([3]; male): 90 mg/kg
- Doses that did not interfere with rotarod performance ([3]; male): ≤ 30 mg/kg

Compound: MRK409
- Sedation in humans [4]: sedative effects in man

Compound: CCOC(=O)c1ncn2c1CN(C)C(=O)c1cc(F)ccc1-2 [Flumazenil, flumazenil, reference compound]
- Effect of flumazenil on the antihyperalgesic effect of HZ166 ([1]; flumazenil 10 mg / kg i.p., HZ166 16 mg / kg): almost completely reversed

Compound: CN1CC[C@]23c4c5ccc(O)c4O[C@H]2[C@@H](O)C=C[C@H]3[C@H]1C5 [morphine]
- Analgesic effect during repeated administration (tolerance) [5]: complete tolerance developed

Compound: C#Cc1ccc2c(c1)C(c1ccccn1)=NCc1c(C(=O)OCC)ncn1-2 [HZ166]
- Ki [6]: 189 ± 10 nM
- Ki [7]: 282 ± 6 nM
- Affinity to α2-GABAA receptors higher than that to α1-GABAA receptors [9]: about 40%
- tmax in brain ([10]; CCI operated mice): ≤ 30 min
- estimated α half-life (brain) ([10]; initial elimination phase): 23.4 min
- estimated apparent terminal half-life (brain) ([10]; β-phase): 396 min
- ED50 antihyperalgesia ([1]; CCI mice day 7, i.p., mechanical sensitization, %MPE at 1 h, Hill fit): 5.3 ± 1.8 mg/kg
- Emax (maximum antihyperalgesic effect, %MPE) [1, 15]: 66 ± 5%
- Time of maximum effect on ipsilateral PWT after injection ([1]; CCI mice, i.p.): about 1 h
- Doses with statistically significant antihyperalgesic effects ([1]; CCI mice, i.p., %MPE at 1 h): ≥ 5 mg/kg
- PWTs of the contralateral paw ([1]; CCI mice, i.p., uninjured paw): not affected
- AUC of PWL, injured paw ([11]; CCI mice day 7, 16 mg / kg i.p., 3 hours, n = 6): 4.33 ± 1.95 s·h
- AUC of mechanical PWT [12]: 1.55 ± 0.21 g·h
- estimated ED50 sedation ([2]; estimated from locomotor activity, Fig. 6): 97 mg/kg
- Motor activity at 16 and 48 mg / kg [2, 16]: did not significantly impair motor activity
- Motor activity at 100 and 160 mg / kg [2, 16]: Significant reduction of activity
- Tolerance development (analgesic activity after chronic treatment) [13]: no loss of antihyperalgesic activity
- Doses that did not interfere with rotarod performance [3]: ≤ 160 mg/kg
- Sedation in primates [14]: does not cause sedation

Compound: Cn1ncnc1COc1nn2c(-c3cc(F)ccc3F)nnc2cc1C(C)(C)C [L-838,417]
- Analgesic effect during repeated administration (tolerance) [5]: did not decline
- Antihyperalgesic activity in rat neuropathic pain model [5]: good antihyperalgesic activity
